Test results: PubChem BioAssay
Active and inactive are the calls of the source.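 The calls were made as follows, unless noted: active = viability at or under a set limit in both replicates, limit being median viability minus 3 SD (cut at about 48% in these data, passing the limit was not always enough); inconclusive = at or under the limit in just one replicate; inactive = at or above the limit in both replicates.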

What was measured:
[1] = Her2 expression decrease, cell viability multiplex – SKBR3 breast tumor cells, AlphaScreen, ATP viability, primary screen (AID 461;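 active = Her2 level under about 52% in both replicate screens, with viability over 70% of control, limit read from the data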;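 as to Her2 level: lower value means less Her2 protein in the cells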;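 as to viability: percent of carrier control wells set as 100% viability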); conditions: SKBR3 Her2 protein level, 18-24 h, measured here: SKBR3 viability, ATP luminescence, at 10 µM
[2] = target: Receptor tyrosine-protein kinase erbB-2 (Homo sapiens) (UniProt P04626); experiment: as above; conditions: 18-24 h, at 10 µM, stronger effect = lower value
Sequence of Receptor tyrosine-protein kinase erbB-2 (Homo sapiens) (P04626 whole entry, looked up): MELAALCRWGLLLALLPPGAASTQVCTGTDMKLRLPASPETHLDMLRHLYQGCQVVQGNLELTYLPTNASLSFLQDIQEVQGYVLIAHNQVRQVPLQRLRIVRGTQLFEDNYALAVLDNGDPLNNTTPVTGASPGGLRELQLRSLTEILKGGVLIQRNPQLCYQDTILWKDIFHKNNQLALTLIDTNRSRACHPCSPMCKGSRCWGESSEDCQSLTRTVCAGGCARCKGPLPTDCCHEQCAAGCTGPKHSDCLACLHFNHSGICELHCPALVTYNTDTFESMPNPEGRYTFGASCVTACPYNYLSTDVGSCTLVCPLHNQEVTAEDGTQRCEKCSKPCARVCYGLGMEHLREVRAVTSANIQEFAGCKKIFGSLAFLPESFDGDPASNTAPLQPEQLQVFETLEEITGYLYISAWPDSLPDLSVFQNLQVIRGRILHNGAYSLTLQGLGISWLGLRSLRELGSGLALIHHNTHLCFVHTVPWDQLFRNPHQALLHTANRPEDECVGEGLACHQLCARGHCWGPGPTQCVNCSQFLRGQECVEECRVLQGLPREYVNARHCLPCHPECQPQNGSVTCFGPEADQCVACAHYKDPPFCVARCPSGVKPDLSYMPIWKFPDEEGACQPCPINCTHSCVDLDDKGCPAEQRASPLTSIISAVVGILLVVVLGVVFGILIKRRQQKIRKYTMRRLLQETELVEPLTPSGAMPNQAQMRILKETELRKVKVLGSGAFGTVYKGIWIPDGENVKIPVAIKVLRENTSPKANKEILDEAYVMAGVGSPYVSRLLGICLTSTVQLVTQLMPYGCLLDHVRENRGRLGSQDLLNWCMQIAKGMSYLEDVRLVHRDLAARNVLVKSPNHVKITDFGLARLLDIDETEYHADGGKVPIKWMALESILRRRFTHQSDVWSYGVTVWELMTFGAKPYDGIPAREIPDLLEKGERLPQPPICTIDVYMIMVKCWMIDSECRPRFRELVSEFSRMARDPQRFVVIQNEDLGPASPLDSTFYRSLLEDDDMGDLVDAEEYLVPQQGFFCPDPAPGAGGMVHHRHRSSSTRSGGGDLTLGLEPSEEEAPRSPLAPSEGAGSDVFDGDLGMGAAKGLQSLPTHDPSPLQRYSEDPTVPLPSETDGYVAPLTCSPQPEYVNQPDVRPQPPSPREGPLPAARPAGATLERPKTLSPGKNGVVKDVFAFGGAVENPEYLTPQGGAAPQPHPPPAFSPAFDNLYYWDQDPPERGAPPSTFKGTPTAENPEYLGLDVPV

[3] = reduced viability of SK-BR-3 breast cancer cells – cell-based, 24 h, human, pilot screen (AID 572;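 active = viability at or below 10% of carrier control in both of two separate runs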;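 also: compound exposure lasted between 18 and 24 h rather than exactly 24 h; 100% = carrier-treated control wells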); conditions: SK-BR-3 viability, CellTiter-Glo luminescence, at 10 µM, stronger effect = lower value
[4] = HUVEC growth inhibition – cell-based, human, primary screen (AID 575;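 active = viability at or below 30% in both replicate assays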;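 also: 100% = median of untreated cell wells with 0.1% DMSO on each plate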); conditions: HUVEC proliferation, CellTiter-Glo luminescence, 72 h; at 10 µM; stronger effect = lower value
Procedure, shortened: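 Test system – primary HUVEC, no more than 12 passages · Dosing – one dose, 10 µM final, 0.1% DMSO · Times – 72 h treatment at 37 °C · Measured by – ATP-based CellTiter-Glo luminescent read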

[5] = H69AR cell proliferation blockers – human, duplicate replicates, primary screen (AID 580); conditions: H69AR lung tumor cells viability, ATP luminescence, 72 h; at 10 µM; stronger effect = lower value;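 also: 100% = mean luminescence of untreated wells and 0% = no signal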
[6] = MRP1 drug-resistance reversers in H69AR cells – cell-based, doxorubicin co-treatment, pilot screen (AID 601;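 active = viability loss from added drug above about 55%, and viability with drug at most 40%, in both replicates, limit read from the data, passing the limit was not always enough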); conditions: CellTiter-Glo, 72 h, at 10 µM; for differential viability (reversal): stronger effect = higher value
[7] = yeast transport mutant growth inhibition pilot in 384-well plates, post-Golgi transport modulator project (AID 636; in the data active = inhibition above about 31%); conditions: absorbance 615 nm, about 18 h, stronger effect = higher value
[8] = growth suppression of yeast trafficking mutant, preliminary HTS, modulators of trafficking downstream of Golgi apparatus project, 1536-format plate, OD 615 nm (AID 637; in the data active = inhibition above about 30%); conditions: yeast transport mutant growth, absorbance 615 nm, 18 h; stronger effect = higher value
[9] = H69AR cells + 2 uM doxorubicin, measured here: viability with 2 uM doxorubicin, stronger effect = lower value
[10] = H69AR cells, compound alone cytotoxicity

SMILES	viability [1] [%]	Her2 level [2]	viability [3]	viability [4]	viability [5]	differential viability (reversal) ([6]; H69AR cells + 2 uM doxorubicin)	viability [6, 9] [%]	viability [6, 10] [%]	inhibition [7]	inhibition [8]
COc1cc(OC)cc(-c2nc3nc(C)c(CCC(=O)O)c(C)n3n2)c1	106	81.5% (inactive)	106% (inactive)	80.1% (inactive)	91.5% (inactive)	7.47% (inactive)	84	91.5	-4.08% (inactive)	0.18% (inactive)
CCCCOC(=O)C1=C(C)Nc2ncnn2C1c1cccc(OC)c1OC (stereo not given)	81.5	65.5% (inactive)	81.5% (inactive)	95% (inactive)	88.5% (inactive)	7.84% (inactive)	80.7	88.5	-5.13% (inactive)	-3.33% (inactive)
Cc1ccc(-c2nnc(SCC(=O)N3CC(C)CC(C)C3)o2)cc1C (stereo not given)	97	106% (inactive)	97% (inactive)	71.4% (inactive)	90.7% (inactive)	-2.04% (inactive)	92.7	90.7	-2.13% (inactive)	-4.75% (inactive)
CCOC(=O)c1cccc(NC(=O)C2CCN(S(=O)(=O)c3cccs3)CC2)c1	75.5	96% (inactive)	75.5% (inactive)	60.7% (inactive)	65% (inactive)	-7.91% (inactive)	72.9	65	-5.58% (inactive)	-3.81% (inactive)
Cc1cc(C)cc(NC(=O)c2nnn(Cc3cc(C)ccc3C)c2N)c1	111	92% (inactive)	111% (inactive)	71.3% (inactive)	88.1% (inactive)	-2.83% (inactive)	90.9	88.1	-0.8% (inactive)	-1.33% (inactive)
CO/C([O-])=N/c1c[n+](-c2ccc(C)cc2)no1	100	92.5% (inactive)	100% (inactive)	109% (inactive)	90.5% (inactive)	-0.875% (inactive)	91.3	90.5	-6.49% (inactive)	7.38% (inactive)
Cc1nnc(SCC(=O)Nc2ccc3c(c2)OCCO3)n1CC1CCCO1 (stereo not given)	102	88.5% (inactive)	102% (inactive)	91.8% (inactive)	94% (inactive)	3.46% (inactive)	90.6	94	-5.14% (inactive)	-3.33% (inactive)
CC1(C)CC(=O)C(C=NCc2ccc3c(c2)OCO3)=C(O)C1	104	95.5% (inactive)	104% (inactive)	96.6% (inactive)	91.3% (inactive)	5% (inactive)	86.3	91.3	0.65% (inactive)	-4.92% (inactive)
COc1ccccc1C1C(C#N)=C(N)Oc2cc(C)n(Cc3ccccn3)c(=O)c21 (stereo not given)	108	133% (inactive)	108% (inactive)	93.9% (inactive)	90.2% (inactive)	-2.41% (inactive)	92.6	90.2	-0.66% (inactive)	-6.94% (inactive)
Cc1cc(NC(=O)CSc2nccn2-c2ccc(Cl)cc2)no1	91.5	103% (inactive)	91.5% (inactive)	111% (inactive)	106% (inactive)	28% (inactive)	78.1	106	-1.56% (inactive)	-2.38% (inactive)
CN(CC(=O)Nc1sccc1C#N)C1CCCCC1	106	104% (inactive)	106% (inactive)	89.8% (inactive)	93.2% (inactive)	5.53% (inactive)	87.7	93.2	-6.67% (inactive)	-4.44% (inactive)
CCC(C)NC(=O)CCNS(=O)(=O)c1ccc(Br)cc1 (stereo not given)	95.5	73% (inactive)	95.5% (inactive)	99.2% (inactive)	98.5% (inactive)	2.66% (inactive)	95.8	98.5	-4.74% (inactive)	-1.67% (inactive)
Cc1cc(NC(=O)CSc2nnc(C3CC3)n2C)no1	91	80% (inactive)	91% (inactive)	92.4% (inactive)	100% (inactive)	0.235% (inactive)	100	100	-0.53% (inactive)	-2.91% (inactive)
O=C(NCc1cccnc1)c1ccc(Cl)c(Cl)c1	89	75% (inactive)	89% (inactive)	95.2% (inactive)	96.8% (inactive)	9.16% (inactive)	87.7	96.8	-1.33% (inactive)	3.61% (inactive)
O=C(COc1ccccc1)Nc1ccccc1N1CCN(c2ccccc2)CC1	80	86% (inactive)	80% (inactive)	96% (inactive)	84.2% (inactive)	1.58% (inactive)	82.6	84.2	-4.27% (inactive)	2.62% (inactive)
Cc1ccccc1-c1nc2ccccc2c(=O)n1C1CCS(=O)(=O)C1 (stereo not given)	96.5	91.5% (inactive)	96.5% (inactive)	108% (inactive)	90.3% (inactive)	-9.98% (inactive)	100	90.3	0.26% (inactive)	0.97% (inactive)
COc1ccc(CCN2C(=O)CCC2(C)C(=O)NCc2cccnc2)cc1OC (stereo not given)	106	91% (inactive)	106% (inactive)	109% (inactive)	89.2% (inactive)	1.2% (inactive)	88	89.2	-2.86% (inactive)	-2.22% (inactive)
CC(=O)N(CCc1ccccc1C)Cc1cc2cc3c(cc2[nH]c1=O)OCO3	99	85.5% (inactive)	99% (inactive)	90.1% (inactive)	91.2% (inactive)	-2.76% (inactive)	93.9	91.2	-2.03% (inactive)	4.44% (inactive)
Cc1nnc(SC(=O)N2c3ccccc3Sc3ccccc32)s1	114	6.5% (active)	114% (inactive)	13.2% (active)	1.79% (active)	0.105% (inactive)	1.69	1.79	54% (active)	8.67% (inactive)
O=C1c2ccccc2C(=O)N1OCc1ccccc1	95.5	91.5% (inactive)	95.5% (inactive)	101% (inactive)	92.2% (inactive)	-0.76% (inactive)	92.9	92.2	-6.18% (inactive)	3.93% (inactive)
Cc1c(NC(=O)c2ccc(COc3ccc4ccccc4c3)o2)c(=O)n(-c2ccccc2)n1C	88.5	91% (inactive)	88.5% (inactive)	91.2% (inactive)	99% (inactive)	13.7% (inactive)	85.3	99	-5.47% (inactive)	-5.9% (inactive)
CCOC(=O)C1=C(N)OC2=C(C(=O)CC(C)(C)C2)C1c1ccoc1 (stereo not given)	80	107% (inactive)	80% (inactive)	112% (inactive)	96.3% (inactive)	8.7% (inactive)	87.7	96.3	-5.53% (inactive)	-8.33% (inactive)
Nc1nc(CSc2nc3ccccc3[nH]2)nc(N2CCOCC2)n1	96	100% (inactive)	96% (inactive)	109% (inactive)	92.8% (inactive)	0.96% (inactive)	91.9	92.8	-0.13% (inactive)	-3.83% (inactive)
COc1ccc(C2NC(c3ccc(OC)c(OC)c3OC)C(C)C(=O)C2C)c(OC)c1OC (stereo not given)	99.5	88.5% (inactive)	99.5% (inactive)	99.7% (inactive)	92.4% (inactive)	7.84% (inactive)	84.5	92.4	-3.42% (inactive)	-2.22% (inactive)
CCOC(=O)c1cc2ccc(OC)c(OC)c2c(=O)s1	98.5	94% (inactive)	98.5% (inactive)	83.9% (inactive)	83.5% (inactive)	-0.1% (inactive)	83.6	83.5	0.78% (inactive)	-7% (inactive)
Cc1cccc2cc(CN(Cc3nnnn3C3CCCC3)C3CCCCC3)c(=O)[nH]c12	84.5	109% (inactive)	84.5% (inactive)	72.7% (inactive)	79.4% (inactive)	0.525% (inactive)	78.9	79.4	-1.71% (inactive)	-10.2% (inactive)
COc1ccc(OC)c2[nH]c(=O)c(CCNC(=O)CC(C)C)cc12	111	104% (inactive)	111% (inactive)	106% (inactive)	100% (inactive)	4.93% (inactive)	95.2	100	-8.77% (inactive)	-4.44% (inactive)
CN(C)S(=O)(=O)c1ccc(S(=O)(=O)N(Cc2ccco2)Cc2ccccc2Cl)cc1	93	93% (inactive)	93% (inactive)	100% (inactive)	95.8% (inactive)	7.62% (inactive)	88.2	95.8	-9.18% (inactive)	-2.7% (inactive)
